Data from ChEMBL document CHEMBL3774321, “Systematic diversification of benzylidene heterocycles yields novel inhibitor scaffolds selective for Dyrk1A, Clk1 and CK2” (Eur J Med Chem, 2016).

Assays:
[1] = Half life in rat plasma at 1 uM by LC-MS/MS analysis; type: ADME, cell-free
Procedure, shortened: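 Pooled heparinized rat plasma incubated with 1 μM compound at 37 °C, sampled at 0, 5, 15, 30, 60 and 120 min. Reaction stopped with 5 volumes cold acetonitrile containing internal standard. Remaining compound quantified by LC-MS/MS. Half-life given as mean of two experiments.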

[2] = system: Plasma; test: Metabolic stability in rat plasma assessed as drug degradation at 1 uM after 120 mins by LC-MS/MS analysis; type: ADME, cell-free; details: 2 h
Procedure, shortened: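 Compound (1 µM) in pooled heparinised rat plasma at 37 °C, sampled at 0, 5, 15, 30, 60 and 120 min. Reaction stopped with 5 volumes of cold acetonitrile containing internal standard. Remaining compound was measured by LC-MS/MS; means of two experiments.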

[3] = target: T1, Dual specificity tyrosine-phosphorylation-regulated kinase 1A (Homo sapiens, UniProt Q13627); test: Inhibition of recombinant human N-terminal His6-tagged DYRK1A catalytic domain expressed in Escherichia coli BL21(DE3) cells using KKISGRLSPIMTEQ-NH2 as substrate incubated for 15 mins in presence of [gamma-32P]ATP
[4] = target: Dual specificity tyrosine-phosphorylation-regulated kinase 1B (Homo sapiens, UniProt Q9Y463); test: Inhibition of full length recombinant human GST-tagged DYRK1B expressed in insect cells using KKISGRLSPIMTEQ-NH2 as substrate incubated for 15 mins in presence of [gamma-32P]ATP
Chain of Dual specificity tyrosine-phosphorylation-regulated kinase 1B (Q9Y463 whole entry): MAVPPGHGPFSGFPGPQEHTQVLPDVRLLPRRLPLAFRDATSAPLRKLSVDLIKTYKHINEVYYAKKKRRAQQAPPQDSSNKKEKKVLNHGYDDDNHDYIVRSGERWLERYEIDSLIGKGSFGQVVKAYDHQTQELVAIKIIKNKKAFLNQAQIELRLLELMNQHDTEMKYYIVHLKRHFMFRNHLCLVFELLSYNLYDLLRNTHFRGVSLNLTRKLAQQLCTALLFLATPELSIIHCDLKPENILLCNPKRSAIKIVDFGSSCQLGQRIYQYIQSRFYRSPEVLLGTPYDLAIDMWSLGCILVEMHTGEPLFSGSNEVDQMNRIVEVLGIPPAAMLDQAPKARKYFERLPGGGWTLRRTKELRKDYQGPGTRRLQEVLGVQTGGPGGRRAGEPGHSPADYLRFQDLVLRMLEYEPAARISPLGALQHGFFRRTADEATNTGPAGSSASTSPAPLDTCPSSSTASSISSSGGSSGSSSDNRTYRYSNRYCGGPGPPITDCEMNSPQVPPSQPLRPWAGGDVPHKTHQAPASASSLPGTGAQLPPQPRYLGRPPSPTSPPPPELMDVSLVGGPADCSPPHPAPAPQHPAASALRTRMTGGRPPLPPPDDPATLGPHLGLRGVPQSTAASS

[5] = target: T2, Dual specificity tyrosine-phosphorylation-regulated kinase 2 (Homo sapiens, UniProt Q92630); test: Inhibition of recombinant human N-terminal GST-tagged DYRK2 expressed in Escherichia coli BL21(DE3) cells using KKISGRLSPIMTEQ-NH2 as substrate incubated for 15 mins in presence of [gamma-32P]ATP
T2 sequence (Q92630 whole entry): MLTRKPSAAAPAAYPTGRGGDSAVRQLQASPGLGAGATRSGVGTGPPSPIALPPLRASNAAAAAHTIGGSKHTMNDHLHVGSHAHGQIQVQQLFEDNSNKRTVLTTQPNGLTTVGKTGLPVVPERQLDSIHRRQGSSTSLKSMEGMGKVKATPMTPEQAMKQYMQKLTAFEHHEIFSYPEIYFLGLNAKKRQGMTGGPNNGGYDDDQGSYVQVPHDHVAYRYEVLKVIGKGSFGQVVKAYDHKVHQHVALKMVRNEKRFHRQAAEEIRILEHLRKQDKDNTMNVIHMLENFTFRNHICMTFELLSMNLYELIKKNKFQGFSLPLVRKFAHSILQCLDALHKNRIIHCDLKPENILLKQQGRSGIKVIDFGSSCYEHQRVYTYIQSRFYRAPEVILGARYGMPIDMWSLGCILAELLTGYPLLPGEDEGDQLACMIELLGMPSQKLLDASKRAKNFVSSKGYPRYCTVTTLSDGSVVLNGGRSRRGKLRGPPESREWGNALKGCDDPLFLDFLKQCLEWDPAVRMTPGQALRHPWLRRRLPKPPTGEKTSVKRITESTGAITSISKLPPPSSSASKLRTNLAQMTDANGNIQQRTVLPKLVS
Procedure, shortened: (§1)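 Purified recombinant kinase with 100 µM ATP. IC50 values are averages of at least two independent determinations.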

[6] = target: Casein kinase II (Homo sapiens, UniProt P19784+P67870+P68400); test: (§2) Inhibition of CK2 (unknown origin) using RRRDDDSDDD-NH2 as susbtrate incubated for 15 mins in presence of [gamma-32P]ATP; type: protein-complex assay
Chain of Casein kinase II (Homo sapiens, UniProt P19784+P67870+P68400) (P67870 whole entry, the tested form may be a part): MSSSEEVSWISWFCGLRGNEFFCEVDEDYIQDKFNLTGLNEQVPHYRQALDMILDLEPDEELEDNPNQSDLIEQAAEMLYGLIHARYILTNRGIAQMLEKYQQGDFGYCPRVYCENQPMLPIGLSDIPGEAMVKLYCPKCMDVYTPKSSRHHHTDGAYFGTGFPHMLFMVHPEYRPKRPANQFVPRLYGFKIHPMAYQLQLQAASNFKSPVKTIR
Chain of Casein kinase II (Homo sapiens, UniProt P19784+P67870+P68400) (P68400 whole entry, the tested form may be a part): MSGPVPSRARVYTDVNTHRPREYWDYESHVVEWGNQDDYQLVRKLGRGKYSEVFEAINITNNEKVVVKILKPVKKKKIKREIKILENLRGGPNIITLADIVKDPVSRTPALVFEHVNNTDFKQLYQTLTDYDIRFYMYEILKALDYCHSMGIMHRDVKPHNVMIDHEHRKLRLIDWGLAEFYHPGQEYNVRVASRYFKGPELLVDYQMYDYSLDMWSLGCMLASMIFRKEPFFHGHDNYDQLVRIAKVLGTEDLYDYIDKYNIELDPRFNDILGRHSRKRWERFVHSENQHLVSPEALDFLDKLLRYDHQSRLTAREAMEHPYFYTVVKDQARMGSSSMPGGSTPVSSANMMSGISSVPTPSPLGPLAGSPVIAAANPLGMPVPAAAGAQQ
Chain of Casein kinase II (Homo sapiens, UniProt P19784+P67870+P68400) (P19784 whole entry, the tested form may be a part): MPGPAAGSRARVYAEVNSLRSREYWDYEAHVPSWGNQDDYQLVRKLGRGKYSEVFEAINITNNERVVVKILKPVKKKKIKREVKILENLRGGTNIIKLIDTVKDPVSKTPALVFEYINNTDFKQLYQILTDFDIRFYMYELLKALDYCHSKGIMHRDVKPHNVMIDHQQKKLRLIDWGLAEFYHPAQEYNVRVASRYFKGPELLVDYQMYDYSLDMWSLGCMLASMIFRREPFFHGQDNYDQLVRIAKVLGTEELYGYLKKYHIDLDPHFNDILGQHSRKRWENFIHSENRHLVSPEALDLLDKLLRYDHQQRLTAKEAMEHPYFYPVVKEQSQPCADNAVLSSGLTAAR

[7] = target: Dual specificity protein kinase CLK1 (Homo sapiens, UniProt P49759); test: Inhibition of recombinant human GST-tagged CLK1 catalytic domain (129 to 484 residues) expressed in Escherichia coli using GRSRSRSRSRSRSRSR as substrate incubated for 15 mins in presence of [gamma-32P]ATP; procedure, shortened: as §1
Chain of Dual specificity protein kinase CLK1 (P49759 whole entry, the tested form may be a part): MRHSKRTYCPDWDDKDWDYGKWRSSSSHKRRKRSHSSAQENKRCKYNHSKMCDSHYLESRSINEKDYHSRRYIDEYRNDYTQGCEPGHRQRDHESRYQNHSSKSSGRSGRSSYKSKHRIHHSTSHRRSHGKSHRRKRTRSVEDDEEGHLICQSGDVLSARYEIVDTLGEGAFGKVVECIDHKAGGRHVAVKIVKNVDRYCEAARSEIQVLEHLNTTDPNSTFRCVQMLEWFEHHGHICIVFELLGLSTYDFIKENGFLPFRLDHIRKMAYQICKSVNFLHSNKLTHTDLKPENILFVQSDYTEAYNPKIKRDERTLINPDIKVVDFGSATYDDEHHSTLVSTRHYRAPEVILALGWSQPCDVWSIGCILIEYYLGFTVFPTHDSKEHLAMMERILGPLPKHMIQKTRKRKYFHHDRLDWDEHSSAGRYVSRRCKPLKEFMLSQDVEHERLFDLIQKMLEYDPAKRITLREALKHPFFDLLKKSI

[8] = target: Epidermal growth factor receptor (Homo sapiens, UniProt P00533); test: Inhibition of EGFR (unknown origin) incubated for 15 mins in presence of [gamma-32P]ATP
Chain of Epidermal growth factor receptor (P00533 whole entry): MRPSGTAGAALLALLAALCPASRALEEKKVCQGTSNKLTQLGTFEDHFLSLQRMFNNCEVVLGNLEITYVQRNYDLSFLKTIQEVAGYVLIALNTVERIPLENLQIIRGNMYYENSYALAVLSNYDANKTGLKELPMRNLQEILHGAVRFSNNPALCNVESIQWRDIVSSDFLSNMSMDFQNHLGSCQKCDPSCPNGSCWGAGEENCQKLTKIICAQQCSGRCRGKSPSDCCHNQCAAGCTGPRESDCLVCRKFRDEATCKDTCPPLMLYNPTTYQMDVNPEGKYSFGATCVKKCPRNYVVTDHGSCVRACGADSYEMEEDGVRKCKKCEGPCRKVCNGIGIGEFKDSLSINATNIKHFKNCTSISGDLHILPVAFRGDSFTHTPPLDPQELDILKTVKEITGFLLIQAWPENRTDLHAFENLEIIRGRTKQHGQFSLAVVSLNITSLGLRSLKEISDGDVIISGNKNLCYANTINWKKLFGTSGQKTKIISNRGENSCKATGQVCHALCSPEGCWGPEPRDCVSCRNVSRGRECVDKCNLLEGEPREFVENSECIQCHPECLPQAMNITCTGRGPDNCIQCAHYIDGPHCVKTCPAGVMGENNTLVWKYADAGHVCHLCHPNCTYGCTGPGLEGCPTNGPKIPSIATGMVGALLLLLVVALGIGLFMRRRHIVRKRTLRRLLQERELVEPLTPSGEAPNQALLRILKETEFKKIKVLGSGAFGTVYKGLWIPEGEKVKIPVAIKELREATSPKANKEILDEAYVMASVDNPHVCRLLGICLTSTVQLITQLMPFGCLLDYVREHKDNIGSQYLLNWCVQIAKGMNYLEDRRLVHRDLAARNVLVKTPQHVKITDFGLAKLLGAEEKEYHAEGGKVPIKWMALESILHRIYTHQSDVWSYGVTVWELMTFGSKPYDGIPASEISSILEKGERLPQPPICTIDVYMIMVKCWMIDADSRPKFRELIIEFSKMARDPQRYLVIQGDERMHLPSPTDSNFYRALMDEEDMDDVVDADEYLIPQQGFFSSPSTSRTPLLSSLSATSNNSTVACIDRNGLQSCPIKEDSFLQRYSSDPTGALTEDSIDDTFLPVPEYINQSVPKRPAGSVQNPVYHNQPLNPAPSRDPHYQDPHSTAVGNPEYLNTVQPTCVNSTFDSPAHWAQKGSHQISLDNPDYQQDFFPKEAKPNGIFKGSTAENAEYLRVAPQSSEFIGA
Procedure, shortened: (§3)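 Purified recombinant kinase assayed with 100 μM ATP. Values averaged from at least two independent determinations.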

[9] = target: Protein kinase C beta type (Homo sapiens, UniProt P05771); test: Inhibition of PKCbeta (unknown origin) incubated for 15 mins in presence of [gamma-32P]ATP; procedure, shortened: as §3
Chain of Protein kinase C beta type (P05771 whole entry): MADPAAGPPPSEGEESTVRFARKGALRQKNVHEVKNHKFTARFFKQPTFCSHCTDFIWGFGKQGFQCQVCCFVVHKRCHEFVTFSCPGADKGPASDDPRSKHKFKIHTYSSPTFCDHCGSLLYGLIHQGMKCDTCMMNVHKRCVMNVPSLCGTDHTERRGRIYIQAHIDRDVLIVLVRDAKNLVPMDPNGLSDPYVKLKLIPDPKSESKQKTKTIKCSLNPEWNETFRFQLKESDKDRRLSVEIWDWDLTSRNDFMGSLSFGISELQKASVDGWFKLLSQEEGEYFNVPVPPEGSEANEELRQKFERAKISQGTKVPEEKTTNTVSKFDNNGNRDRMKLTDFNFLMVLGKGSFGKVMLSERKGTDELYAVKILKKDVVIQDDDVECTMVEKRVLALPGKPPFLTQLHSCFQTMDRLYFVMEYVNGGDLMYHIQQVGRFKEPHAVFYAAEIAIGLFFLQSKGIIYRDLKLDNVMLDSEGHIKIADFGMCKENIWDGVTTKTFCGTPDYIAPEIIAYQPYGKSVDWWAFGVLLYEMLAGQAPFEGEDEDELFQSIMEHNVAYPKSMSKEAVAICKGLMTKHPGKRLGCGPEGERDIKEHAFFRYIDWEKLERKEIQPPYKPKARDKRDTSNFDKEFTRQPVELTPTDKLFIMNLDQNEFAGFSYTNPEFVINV

[10] = Growth inhibition of human U87MG cells after 4 days by MTT assay; type: functional, cell-based, U-87MG ATCC; details: U-87 MG, 96 h
[11] = Dissociation constant, pKa of compound; type: physicochemical
[12] = target: T1, Dual specificity tyrosine-phosphorylation-regulated kinase 1A; test: Inhibition of tetracycline-inducible EGFP-DYRK1A (unknown origin) expressed in HEK293 cells coexpressing full length human EGFP-tau protein assessed as reduction in tau-Thr212 phosphorylation incubated overnight by immunoblotting assay
[13] = target: Casein kinase II (Homo sapiens, UniProt P67870+P68400+P19784); test: as §2; type: protein-complex assay
Chain of Casein kinase II (Homo sapiens, UniProt P67870+P68400+P19784) (P67870 whole entry): as the sequence (P67870 whole entry, the tested form may be a part) above
Chain of Casein kinase II (Homo sapiens, UniProt P67870+P68400+P19784) (P68400 whole entry): as the sequence (P68400 whole entry, the tested form may be a part) above
Chain of Casein kinase II (Homo sapiens, UniProt P67870+P68400+P19784) (P19784 whole entry): as the sequence (P19784 whole entry, the tested form may be a part) above

Row | half-life at 1 µM [1] [h] | Stability [2] | IC50 [3] [nM] | IC50 [4] [nM] | IC50 ([5]; read-out: IC50) [nM] | IC50 [6] [nM] | IC50 [7] [nM] | IC50 ([8]; read-out: IC50) [nM] | IC50 [9] | IC50 [8] | pKa [11] | IC50 [12] [nM] | IC50 [5] | IC50 ([9]; read-out: IC50) [nM] | IC50 [13] | Structure (SMILES) | IC50 [10] [nM]
1 | > 2 | Stable | 960 | 2170 | 820 | > 10000 | > 10000 | > 10000 | Not Active |  |  |  |  |  |  | O=C1OCC/C1=C\c1ccc2c(c1)CCO2 | 
2 |  |  | > 10000 |  |  |  |  |  |  |  |  |  |  |  |  | COc1ccc(/C=C2\CC(=O)NC2=O)cc1 | 
3 |  |  | 930 | 6700 | > 10000 | > 10000 | 3900 | > 10000 | Not Active |  |  |  |  |  |  | O=C1OCC/C1=C\c1ccc2c(c1)CCCO2 | 
4 |  |  | 250 | 1500 | > 10000 | 220 | 5700 |  | Not Active | Not Active | 5.8 |  |  |  |  | COc1ccc(/C=C2/SC(=S)NC2=O)cc1 | 9500
5 | < 0.0833 |  |  |  |  |  |  |  |  |  |  |  |  |  |  | CCOC(=O)[C@H](Cc1ccccc1)NC(C)=O | 
6 |  |  | 30 | 80 | 100 | 20 | 70 | > 10000 | Not Active |  |  | 1600 |  |  |  | O=C1NC(=O)/C(=C/c2ccc3nccnc3c2)S1 | 320
7 |  |  | 1200 | 10500 |  | > 10000 | 4370 |  | Not Active |  |  |  | Not Active |  |  | COc1ccc(/C=C2\CC(C)OC2=O)cc1 (stereo not drawn) | 
8 |  |  | 1080 | 1680 | > 10000 | > 10000 | 170 | > 10000 | Not Active |  |  |  |  |  |  | CC1C/C(=C\c2ccc3ncsc3c2)C(=O)O1 (stereo not drawn) | 
9 |  |  | 100 | 300 | 1000 | 100 | 500 | > 10000 |  |  |  |  |  | > 10000 |  | O=C1NC(=S)S/C1=C\c1ccc2c(c1)CCO2 | 5600
10 |  |  | 1300 | 5200 | 9200 | 170 | 3600 |  | Not Active | Not Active |  |  |  |  |  | COc1ccc(/C=C2\NC(=O)SC2=O)cc1 | 
11 | 2.08 |  |  |  |  |  |  |  |  |  |  |  |  |  |  | COc1ccc([C@@H]2Sc3ccccc3N(CCN(C)C)C(=O)[C@@H]2OC(C)=O)cc1 [DILTIAZEM] | 
12 |  |  |  |  |  |  |  |  |  |  |  |  |  |  |  | COc1ccc2c(c1)[nH]c1c(C)nccc12 [HARMINE] | 7200
13 |  |  | 600 | 2630 | 990 | > 10000 | > 10000 | > 10000 | Not Active |  |  |  |  |  |  | O=C1OCC/C1=C\c1ccc2c(c1)OCO2 | 
14 |  |  | 880 | 4290 | 2040 | > 10000 | > 10000 | > 10000 | Not Active |  |  |  |  |  |  | O=C1OCC/C1=C\c1ccc2c(c1)OCCO2 | 
15 |  |  | 1100 | 5800 | > 10000 | > 10000 | 7520 |  | Not Active | Not Active |  |  |  |  |  | COc1ccc(/C=C2\CCCOC2=O)cc1 | 
16 |  |  | 700 | 900 | 1500 | 2400 | 20 | > 10000 |  |  |  |  |  | > 10000 |  | O=C1NC(=S)N/C1=C\c1ccc2ncsc2c1 | 
17 |  |  | 1810 | 3800 | > 10000 |  | > 10000 |  | Not Active | Not Active |  |  |  |  | Not Active | COc1ccc(/C=C2\CCOC2=O)cc1 | 
18 |  |  | 6400 | > 10000 |  |  | 10000 |  | Not Active |  | 8.9 |  | Not Active |  | Not Active | COc1ccc(/C=C2\NC(=O)NC2=O)cc1 | 
